# Measurements as given in ChEMBL document CHEMBL4765329, “Exploration of carbamide derived pyrimidine-thioindole conjugates as potential VEGFR-2 inhibitors with anti-angiogenesis effect” (Eur J Med Chem, 2020).
# The source made the active and inactive calls. The calls are words filed in the database; no cut-off is given here.
# Legend:
# MDA-MB-231 [1] = test: cells; details: Homo sapiens, MDA-MB-231, 72 h
# A549 = test: cells; details: Homo sapiens, A549, 72 h
# PC-3 = test: cells; details: Homo sapiens, PC-3, 72 h
# HepG2 = test: cells; details: Homo sapiens, HepG2, 72 h
# MDA-MB-231 [2] = test: Antimigratory activity against human MDA-MB-231 cells assessed as inhibition of cell migration at 2.5 uM measured after 24 hrs by phase contrast microscope based wound healing assay; format: functional
# Outline: (§1)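 Confluent MDA-MB-231 monolayers (DMEM, 10% FBS) were scratched with a sterile pipette tip and then treated. Wound closure was imaged by phase contrast microscopy after 24 h and compared with untreated control.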
# HUVEC [3] = test: Antiangiogenic activity against human HUVEC cells assessed as inhibition of tube formation measured after 16 hrs by matrigel based tube formation assay; format: functional, cell-based; details: dose 2.5-5 µM
# Outline: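 HUVECs were plated on Matrigel with 2.5 and 5 μM test agent, alongside a reference VEGFR-2 inhibitor. Tube networks were imaged, and quantification covered cell-covered area, tube length, branching points and total loops.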
# MDA-MB-231 [4] = test: Antimigratory activity against human MDA-MB-231 cells assessed as inhibition of cell migration at 5 uM measured after 24 hrs by phase contrast microscope based wound healing assay; format: functional
# Outline: as §1
# HUVEC [5] = test: Antimigratory activity against human HUVEC cells assessed as inhibition of cell invasion measured by inverted fluorescence microscope based transwell assay; format: functional; details: dose 2.5-5 µM
# Outline: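 A Boyden chamber (transwell) invasion assay used HUVECs passing through Matrigel and a membrane barrier. Treatment was 2.5 and 5 µM, with a reference VEGFR-2 inhibitor as standard. Invaded cells on the bottom side were compared with untreated control.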
# MDA-MB-231 [6] = test: Induction of apoptosis in human MDA-MB-231 cells assessed as viable cells at 5 uM measured after 48 hrs by Annexin V-FITC/Propidium iodide stain based flow cytometry assay (reference value: 95.3%); format: functional; details: read-out: Activity
# MDA-MB-231 [7] = test: Induction of apoptosis in human MDA-MB-231 cells assessed as induction of morphological changes by measuring nuclear shrinkage and fragmentation in nucleus measured after 48 hrs by Hoechst stain based flourescence assay in relative to control; format: functional, cell-based; details: dose 2.5-5 µM
# Outline: (§2)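 MDA-MB-231 cells were treated at 2.5 and 5 µM and stained with Hoechst. Nuclei were examined by fluorescence for chromatin condensation, nuclear shrinkage, and pyknotic or fragmented nuclei against untreated control.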
# MDA-MB-231 [8] = test: Induction of apoptosis in human MDA-MB-231 cells assessed as early apoptotic cells at 2.5 uM measured after 48 hrs by Annexin V-FITC/Propidium iodide stain based flow cytometry assay (reference value: 3.2%); format: functional
# MDA-MB-231 [9] = test: Induction of apoptosis in human MDA-MB-231 cells assessed as late apoptotic cells at 5 uM measured after 48 hrs by Annexin V-FITC/Propidium iodide stain based flow cytometry assay (reference value: 1.2%); format: functional
# MDA-MB-231 [10] = test: Induction of apoptosis in human MDA-MB-231 cells assessed as necrotic cells at 5 uM measured after 48 hrs by Annexin V-FITC/Propidium iodide stain based flow cytometry assay (reference value: 0.3%); format: functional
# MDA-MB-231 [11] = test: Induction of apoptosis in human MDA-MB-231 cells assessed as early apoptotic cells at 5 uM measured after 48 hrs by Annexin V-FITC/Propidium iodide stain based flow cytometry assay (reference value: 3.2%); format: functional
# MDA-MB-231 [12] = test: Induction of apoptosis in human MDA-MB-231 cells assessed as necrotic cells at 2.5 uM measured after 48 hrs by Annexin V-FITC/Propidium iodide stain based flow cytometry assay (reference value: 0.3%); format: functional
# MDA-MB-231 [13] = test: Induction of apoptosis in human MDA-MB-231 cells assessed as late apoptotic cells at 2.5 uM measured after 48 hrs by Annexin V-FITC/Propidium iodide stain based flow cytometry assay (reference value: 1.2%); format: functional
# MDA-MB-231 [14] = test: Induction of mitochondrial membrane potential loss in human MDA-MB-231 cells assessed as increase in depolarised cells measured after 48 hrs by JC-1 stain based flow cytometry assay relative to control; format: functional, cell-based; details: dose 2.5-5 µM
# Outline: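 MDA-MB-231 cells were treated at 2.5 and 5 µM and stained with JC-1. Depolarised mitochondria were scored by green monomer signal and healthy mitochondria by red J-aggregates, against control.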
# MDA-MB-231 [15] = test: Induction of mitochondrial membrane potential loss in human MDA-MB-231 cells assessed as generation of ROS at 5 uM measured after 48 hrs by carboxy […] stain based flow cytometry assay relative to control; format: functional, cell-based
# Outline: (§3)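 MDA-MB-231 cells were treated at several doses and stained with carboxy-H2DCFDA. ROS were read as green DCF fluorescence relative to untreated control.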
# MDA-MB-231 [16] = test: Induction of apoptosis in human MDA-MB-231 cells assessed as viable cells at 2.5 uM measured after 48 hrs by Annexin V-FITC/Propidium iodide stain based flow cytometry assay (reference value: 95.3%); format: functional; details: read-out: Activity
# MDA-MB-231 [17] = test: Induction of apoptosis in human MDA-MB-231 cells assessed as induction of morphological changes by measuring chromatin condensation measured after 48 hrs by Hoechst stain based flourescence assay in relative to control; format: functional, cell-based; details: dose 2.5-5 µM
# Outline: as §2
# MDA-MB-231 [18] = test: Induction of mitochondrial membrane potential loss in human MDA-MB-231 cells assessed as generation of ROS at 2.5 uM measured after 48 hrs by carboxy […] stain based flow cytometry assay relative to control; format: functional, cell-based
# Outline: as §3
Compound,IC50 (MDA-MB-231 [1]) [µM],IC50 (A549) [µM],IC50 (PC-3) [µM],IC50 (HepG2) [µM],further results
COc1ccc(NC(=O)Nc2nc(Sc3c[nH]c4ccccc34)cc(N3CCCC3)n2)cc1,13.1,11.8,21.5,20.3,
COc1ccc(NC(=O)Nc2nc(Sc3c[nH]c4ccccc34)cc(N3CCN(c4ccccn4)CC3)n2)cc1,28.4,> 50,33.4,11.4,
COc1ccc(NC(=O)Nc2nc(Nc3cc(OC)cc(OC)c3)cc(Sc3c[nH]c4ccccc34)n2)cc1,9.46,> 50,15.1,17.4,
Cc1ccc(C)c(NC(=O)Nc2nc(Sc3c[nH]c4ccccc34)cc(N3CCN(Cc4ccccc4)CC3)n2)c1,19,> 50,17.3,16.4,
O=C(Nc1ccccc1)Nc1nc(Sc2c[nH]c3ccccc23)cc(N2CCN(Cc3ccccc3)CC2)n1,10.2,> 50,42.5,8.16,
COc1ccc(NC(=O)Nc2nc(Sc3c[nH]c4ccccc34)cc(N3CCOCC3)n2)cc1,7.94,33.4,12.5,10.3,
O=C(Nc1ccccc1)Nc1nc(Sc2c[nH]c3ccccc23)cc(N2CCCC2)n1,7.89,21.2,14.9,11.4,
Cc1cc(Cl)ccc1NC(=O)Nc1nc(Sc2c[nH]c3ccccc23)cc(N2CCN(Cc3ccccc3)CC2)n1,22.1,> 50,22.4,11.7,
COc1ccc(NC(=O)Nc2nc(Sc3c[nH]c4ccccc34)cc(N3CCN(Cc4ccccc4)CC3)n2)cc1,8.92,42.3,16.7,21.4,
Cc1cc(Cl)ccc1NC(=O)Nc1nc(Sc2c[nH]c3ccccc23)cc(N2CCOCC2)n1,8.65,> 50,33.8,8.26,
Cc1cc(Cl)ccc1NC(=O)Nc1nc(NC2CC2)cc(Sc2c[nH]c3ccccc23)n1,14.6,31.5,11.1,9.74,
Cc1cc(Cl)ccc1NC(=O)Nc1nc(Sc2c[nH]c3ccccc23)cc(N2CCN(c3ccccn3)CC2)n1,34.7,> 50,19.8,7.64,
CNC(=O)c1cc(Oc2ccc(NC(=O)Nc3ccc(Cl)c(C(F)(F)F)c3)cc2)ccn1 [SORAFENIB],11.8,,9.77,5.78,inhibition (MDA-MB-231 [2]): Active; inhibition (HUVEC [3]): Dose-dependent effect; inhibition (MDA-MB-231 [4]): Active; inhibition (HUVEC [5]): Dose-dependent effect
O=C(Nc1ccccc1)Nc1nc(Sc2c[nH]c3ccccc23)cc(N2CCCCC2)n1,8.13,33.1,12.1,20.9,
O=C(Nc1ccc(Cl)cc1)Nc1nc(Sc2c[nH]c3ccccc23)cc(N2CCOCC2)n1,6.93,21.8,28.4,22.5,
O=C(Nc1ccccc1)Nc1nc(Nc2ccc(Cl)cc2)cc(Sc2c[nH]c3ccccc23)n1,10.3,48.4,32.3,12.6,
O=C(Nc1ccccc1)Nc1nc(NC2CC2)cc(Sc2c[nH]c3ccccc23)n1,7.86,> 50,17.5,14.3,
O=C(Nc1ccc(Cl)cc1)Nc1nc(Sc2c[nH]c3ccccc23)cc(N2CCCC2)n1,,6.41,10.4,7.87,viability at 5 µM (MDA-MB-231 [6]): 51.4%; Activity (MDA-MB-231 [7]): Dose-dependent effect; Activity (MDA-MB-231 [8]): 19.4%; Activity (MDA-MB-231 [9]): 11.2%; Activity (MDA-MB-231 [10]): 0.9%; inhibition (MDA-MB-231 [2]): Active; inhibition (HUVEC [3]): Dose-dependent effect; Activity (MDA-MB-231 [11]): 36.6%; inhibition (MDA-MB-231 [4]): Active; Activity (MDA-MB-231 [12]): 0.5%; Activity (MDA-MB-231 [13]): 3.8%; Activity (MDA-MB-231 [14]): Active; inhibition (HUVEC [5]): Dose-dependent effect; Activity (MDA-MB-231 [15]): Active; viability at 2.5 µM (MDA-MB-231 [16]): 76.2%; Activity (MDA-MB-231 [17]): Dose-dependent effect; Activity (MDA-MB-231 [18]): Active
O=C(Nc1ccccc1)Nc1nc(Sc2c[nH]c3ccccc23)cc(N2CCOCC2)n1,12.1,26.1,14.1,7.14,
O=C(Nc1ccc(Cl)cc1)Nc1nc(Sc2c[nH]c3ccccc23)cc(N2CCCCC2)n1,10.1,18.6,42.5,14.8,
Cc1ccc(NC(=O)Nc2nc(Nc3ccccc3)cc(Sc3c[nH]c4ccccc34)n2)cc1,13.4,23.4,18.4,14.9,
Cc1ccc(C)c(NC(=O)Nc2nc(Sc3c[nH]c4ccccc34)cc(N3CCCCC3)n2)c1,,25.4,> 50,6.44,Activity (MDA-MB-231 [7]): Dose-dependent effect; Activity (MDA-MB-231 [14]): Active; Activity (MDA-MB-231 [15]): Active; Activity (MDA-MB-231 [17]): Dose-dependent effect; Activity (MDA-MB-231 [18]): Active
COc1ccc(NC(=O)Nc2nc(Sc3c[nH]c4ccccc34)cc(N3CCCCC3)n2)cc1,7.26,13.5,17.4,17.1,
O=C(Nc1ccccc1)Nc1nc(Sc2c[nH]c3ccccc23)cc(N2CCN(c3ccccn3)CC2)n1,19.5,30.2,21.6,8.93,
Cc1cc(Cl)ccc1NC(=O)Nc1nc(Sc2c[nH]c3ccccc23)cc(N2CCCC2)n1,9.44,8.93,12.9,7.15,
COc1cc(NC(=O)Nc2nc(Nc3cc(OC)cc(OC)c3)cc(Sc3c[nH]c4ccccc34)n2)cc(OC)c1,> 50,> 50,11.6,24.8,
Cc1cc(Cl)ccc1NC(=O)Nc1nc(Nc2ccccc2)cc(Sc2c[nH]c3ccccc23)n1,17.1,> 50,41.9,8.37,
O=C(Nc1ccccc1)Nc1nc(Nc2ccccc2)cc(Sc2c[nH]c3ccccc23)n1,35.9,> 50,26.4,14.4,
